Source: PubChem
A selection: hits, their analogues and other compounds. The true share with any hit is near 3.5%.
RGS4 pot: potentiators or activators of RGS4; HEK293 M3R/inducible RGS4, carbachol calcium flux Fluo4; stronger effect = lower value; B-score at 10 µM; actives 0.92% (n = 310,000);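 active means B-score of the integrated calcium signal more than 4 SD below the library mean, with starting fluorescence not abnormally high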;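 further: negative B-score means reduced calcium response which marks RGS4 activation or potentiation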
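test system = HEK293 cells with stable M3R and inducible RGS4 | schedule = recording 10 s baseline at 1 Hz, 100 s post-agonist | technique = Fluo4-AM (2 µM) calcium-flux fluorescence, kinetic read | measure = Agonist-evoked peak-minus-minimum fluorescence over baseline, integrated ratio, B score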
MrgX1 agonist: agonists of human MrgX1 receptor; B-score at 10 µM; Q96LB2; actives 0.44% (n = 310,000); AID 588627; MrgX1-HEK293 cells, Fluo-4 calcium fluorescence, agonist mode; stronger effect = higher value;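 active means calcium response B-score plate-corrected fluorescence ratio at least 3 library SD, with starting fluorescence B-score inside 5 SD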
Target sequence (Q96LB2 whole entry, looked up): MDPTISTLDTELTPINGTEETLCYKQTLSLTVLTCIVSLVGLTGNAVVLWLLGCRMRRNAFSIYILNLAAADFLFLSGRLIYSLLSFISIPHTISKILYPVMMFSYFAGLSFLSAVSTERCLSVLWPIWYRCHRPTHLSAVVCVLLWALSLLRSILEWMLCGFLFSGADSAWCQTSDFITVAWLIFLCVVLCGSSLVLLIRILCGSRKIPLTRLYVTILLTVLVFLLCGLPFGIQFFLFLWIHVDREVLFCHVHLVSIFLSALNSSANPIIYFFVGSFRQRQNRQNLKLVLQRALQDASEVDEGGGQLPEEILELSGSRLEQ
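Test system: HEK293 cells stably expressing human MrgX1 receptor; amount: 15,000 cells per well; doses: compound delivered in addition one of three; times: overnight plating before 1 h dye loading; detection: Fluo-4 NW calcium-flux fluorescence, kinetic read; read-out basis: B-scored fluorescence response ratio; controls: positive and negative controls per plate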
RGS4 inh: human RGS4 inhibition. P49798. HEK293 M3R/RGS4 inducible, Fluo-4 calcium flux; stronger effect = higher value; triggered by carbachol at its EC20. B-score at 10 µM. actives 0.45% (n = 310,000);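 active means B-score, a plate-corrected calcium signal, over three deviations above library mean, with baseline fluorescence within five deviations of library mean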;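 further: RGS4 expression induced by doxycycline in cells with stable M3 receptor; B-score is computed from the integrated fluorescence ratio over baseline after carbachol; higher B-score means a larger calcium signal and so more RGS4 inhibition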
Target sequence (P49798 whole entry, looked up): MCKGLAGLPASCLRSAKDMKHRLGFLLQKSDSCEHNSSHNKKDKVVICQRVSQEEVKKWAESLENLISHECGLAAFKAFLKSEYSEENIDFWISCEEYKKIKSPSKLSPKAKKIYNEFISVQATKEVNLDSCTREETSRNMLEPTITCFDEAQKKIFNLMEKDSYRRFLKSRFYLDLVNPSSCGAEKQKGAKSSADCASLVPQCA
MrgX1 antagonist: antagonists of human MrgX1 receptor. Q96LB2. MRGX1-HEK293 calcium flux, Fluo-4, BAM8-22 antagonism; stronger effect = lower value. B-score at 10 µM. actives 1.3% (n = 310,000). AID 588676;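 active means calcium-response B-score plate-corrected more than 3 library SD below zero, starting fluorescence within 5 deviations, no agonist response on first addition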;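 further: peak minus trough fluorescence over baseline after final BAM8-22 challenge near maximal dose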
MrgX1 PAM: allosterically activates human MrgX1 receptor signaling. actives 0.63% (n = 310,000). B-score at 10 µM. MrgX1-HEK293, Fluo-4 calcium flux, FDSS; stronger effect = higher value. AID 588675. Q96LB2;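 active means plate-corrected calcium response at least 3 library SD above typical, normal starting fluorescence, not activating the receptor alone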;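 further: compound read alongside a low EC10 to EC30 dose of BAM8-22 agonist; peak minus trough fluorescence over baseline measured at the second addition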
RGS4 activ val: RGS4 activation, validation assay; shares compounds with RGS4 pot; HEK293 M3R/RGS4 inducible, carbachol calcium flux Fluo4; inhibition, % at 10 µM; actives 89% (n = 1,100); AID 602282;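 active means inhibition above 3 SD of the buffer control wells, cut at about 41% in these data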;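 further: signal is the integrated peak-minus-minimum Fluo4 fluorescence over baseline ratio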
RGS4 act ctr: activity in cells without induced RGS4 expression; actives 82% (n = 1,100); inhibition, % at 10 µM; HEK293 M3R non-induced RGS4, Fluo4 calcium flux; after carbachol challenge at its EC90; AID 602283; shares compounds with RGS4 pot;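 active means inhibition exceeding 3 SD of buffer-only control wells, cut at about 26% in these data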;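 further: percent drop in integrated peak-minus-baseline over baseline Fluo4 ratio after carbachol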
MrgX1 ag confirm: confirmation of human MrgX1 receptor agonists; shares compounds with MrgX1 agonist; MrgX1-HEK293, Fluo-4 calcium fluorescence, FDSS; activation, % at 10 µM; actives 78% (n = 600);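 active means calcium signal rise, corrected for plate position, at least 3 library SD high, with starting brightness within 5 such deviations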
MrgX1 PAM conf: confirmation of human MrgX1 receptor positive allosteric modulators; shares compounds with MrgX1 PAM; activation (ratio percentage), % at 10 µM; MrgX1-HEK293, Fluo-4 calcium fluorescence, FDSS; AID 602413; actives 13% (n = 1,200);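 active means ratio at least 3 SD above the weak peptide control, stable starting fluorescence, no direct agonism earlier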;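 further: compound followed by low BAM8-22 agonist challenge near EC20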
MrgX1 antag conf: human MrgX1 receptor antagonism, re-confirmation screen | remaining BAM8-22 calcium response % of control (stronger effect = lower value), % at 10 µM | actives 19% (n = 2,300) | shares compounds with MrgX1 antagonist | MrgX1-HEK293, BAM8-22 calcium flux, Fluo-4; stronger effect = lower value;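 active means remaining agonist calcium response no higher than 100% minus 3 SD of agonist-only control wells, with starting fluorescence near control levels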;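 further: agonist BAM8-22 given at a near maximal EC90 to ECmax level; peak minus minimum fluorescence divided by baseline after agonist addition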
HEK293 Ca flux: activity in parental HEK293 cells lacking MrgX1; shares compounds with MrgX1 antagonist; Fluo-4 calcium fluorescence, FDSS; fluorescence ratio F(max-min)/F0 at 10 µM; actives 2% (n = 4,000); AID 624111;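 active means duplicate-averaged calcium fluorescence ratio at least three times the standard deviation of buffer wells, a nonspecific response in parental cells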
HEK293 Ca counter: activity in parental HEK293 cells without MrgX1; actives 0.4% (n = 4,000); parental HEK293 calcium flux, Fluo-4 fluorescence ratio; stronger effect = higher value; fluorescence ratio F(max-min)/F0 at 10 µM; shares compounds with MrgX1 antagonist; AID 624114;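 active means calcium fluorescence ratio, averaged over duplicates, at least 3 SD of the buffer-well ratio, meaning a nonspecific response in receptor-free cells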;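 further: untransfected parental HEK293 lacking MrgX1 used as counterscreen for MrgX1 allosteric activators; fluorescence change taken during the second addition on a kinetic imager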
HEK293 Ca cntr2: counter-screen for MrgX1 activators: effect in parental HEK293 cells | shares compounds with MrgX1 antagonist | actives 8.7% (n = 4,000) | fluorescence ratio F(max-min)/F0 at 10 µM | Fluo-4 calcium fluorescence (FDSS); stronger effect = higher value;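 active means calcium fluorescence ratio at least three times the spread of buffer wells, meaning a non-specific response in parental cells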
Starred values were filed as active, the others as inactive.

What do the screens show for `O=C(NCCc1ccccc1)c1cc(S(=O)(=O)N2CCCC2)ccc1F`?
RGS4 pot: inactive; MrgX1 agonist: inactive; RGS4 inh: inactive; MrgX1 antagonist: inactive; MrgX1 PAM: inactive

What do the screens show for `CN(CC(=O)Nc1cccc(F)c1)C(=O)c1cc(-c2cccs2)nn1-c1ccccc1`?
RGS4 pot: -9.55*; MrgX1 agonist: inactive; RGS4 inh: inactive; MrgX1 antagonist: inactive; MrgX1 PAM: inactive; RGS4 activ val: 76.0*; RGS4 act ctr: 42.8*

Results for COc1ccccc1-c1c(C#N)c(N)nc2c1CCc1ccccc1-2 ?
RGS4 pot: -7.57*; MrgX1 agonist: inactive; RGS4 inh: inactive; MrgX1 antagonist: inactive; MrgX1 PAM: 12.4*; RGS4 activ val: 89.0*; RGS4 act ctr: 51.8*; MrgX1 PAM conf: inactive; HEK293 Ca flux: inactive; HEK293 Ca counter: inactive; HEK293 Ca cntr2: inactive

How did Cc1nc(Nc2nc(CSc3nc4ccccc4[nH]3)cc(=O)[nH]2)nc2ccccc12 do in these assays?
RGS4 pot: -13*; MrgX1 agonist: inactive; RGS4 inh: inactive; MrgX1 antagonist: -5.17*; MrgX1 PAM: inactive; RGS4 activ val: 61.5*; RGS4 act ctr: 0.0; MrgX1 antag conf: 82.7%*; HEK293 Ca flux: inactive; HEK293 Ca counter: inactive; HEK293 Ca cntr2: inactive

Results for COc1c(-c2ccc(O)cc2)oc2cc(O)cc(O)c2c1=O ?
MrgX1 agonist: inactive; MrgX1 antagonist: inactive; MrgX1 PAM: inactive

How did O=C1/C(=C/c2ccco2)Cc2ccccc21 do in these assays?
RGS4 pot: inactive; MrgX1 agonist: inactive; RGS4 inh: inactive; MrgX1 antagonist: inactive; MrgX1 PAM: inactive

What do the screens show for `C=CCn1c(SCCN2CCCC2)nc2c([nH]c3ccccc32)c1=O`?
RGS4 pot: -8.45*; MrgX1 agonist: inactive; RGS4 inh: inactive; MrgX1 antagonist: -4.59*; MrgX1 PAM: inactive; RGS4 activ val: 63.5*; RGS4 act ctr: 0.0; MrgX1 antag conf: inactive; HEK293 Ca flux: inactive; HEK293 Ca counter: inactive; HEK293 Ca cntr2: inactive

What do the screens show for `CCOC(=O)c1cccc(Nc2nc(-c3cccnc3)nc3ccccc23)c1`?
RGS4 pot: -8.06*; MrgX1 agonist: inactive; RGS4 inh: inactive; MrgX1 antagonist: -4.58*; MrgX1 PAM: inactive; RGS4 activ val: 57.0*; RGS4 act ctr: 0.0; MrgX1 antag conf: inactive; HEK293 Ca flux: inactive; HEK293 Ca counter: inactive; HEK293 Ca cntr2: inactive

How did CCN(CC)CC#CC(OC)(c1ccccc1)c1ccccc1 do in these assays?
RGS4 pot: -9.68*; MrgX1 agonist: inactive; RGS4 inh: inactive; MrgX1 antagonist: inactive; MrgX1 PAM: 8.03*; RGS4 activ val: 92.5*; RGS4 act ctr: 88.3*; MrgX1 PAM conf: inactive; HEK293 Ca flux: inactive; HEK293 Ca counter: inactive; HEK293 Ca cntr2: inactive

What do the screens show for `CN(CC(=O)Nc1ccccc1Br)C(=O)CCSc1ccc(F)cc1`?
RGS4 pot: inactive; MrgX1 agonist: inactive; RGS4 inh: inactive; MrgX1 antagonist: inactive; MrgX1 PAM: inactive

How did CC(C)(C)NC(=O)CSc1nnc(CN2CCCCCC2=O)n1-c1ccccn1 do in these assays?
RGS4 pot: inactive; MrgX1 agonist: inactive; RGS4 inh: inactive; MrgX1 antagonist: inactive; MrgX1 PAM: inactive

Results for OC(CCN1CCOCC1)(c1ccc(Cl)cc1)C1CCCCC1 (stereo not given) ?
RGS4 pot: -9.85*; MrgX1 agonist: inactive; RGS4 inh: inactive; MrgX1 antagonist: inactive; MrgX1 PAM: 6.81*; RGS4 activ val: 93.0*; RGS4 act ctr: 94.3*; MrgX1 PAM conf: inactive; HEK293 Ca flux: inactive; HEK293 Ca counter: inactive; HEK293 Ca cntr2: inactive

Results for S=C(NCCc1ccccn1)Nc1ccc(Cl)c(Cl)c1 ?
RGS4 pot: inactive; MrgX1 agonist: inactive; RGS4 inh: inactive; MrgX1 antagonist: inactive; MrgX1 PAM: inactive

How did C/C(=C\C(=S)Nc1ccccc1)Nc1cccc2ccccc12 do in these assays?
RGS4 pot: inactive; MrgX1 agonist: inactive; RGS4 inh: inactive; MrgX1 antagonist: inactive; MrgX1 PAM: inactive

What do the screens show for `COc1ccc(CCC(C)NC2C3CC4CC(C3)CC2C4)cc1` (stereo not given)?
RGS4 pot: -8.8*; RGS4 inh: inactive; RGS4 activ val: 92.5*; RGS4 act ctr: 87.3*

How did Cc1cc(C)c(NC(=O)CN2CCN(c3ccccn3)CC2)c(C)c1 do in these assays?
RGS4 pot: inactive; MrgX1 agonist: inactive; RGS4 inh: inactive; MrgX1 antagonist: inactive; MrgX1 PAM: inactive

What do the screens show for `COc1cc(OC)cc(C(=O)NC(=S)NNC(=O)[C@H]2C[C@@H]2c2ccccc2)c1`?
RGS4 pot: -11*; MrgX1 agonist: 109*; RGS4 inh: inactive; MrgX1 antagonist: inactive; MrgX1 PAM: inactive; RGS4 activ val: 84.5*; RGS4 act ctr: 77.3*; MrgX1 ag confirm: 580.2%*; HEK293 Ca flux: inactive; HEK293 Ca counter: inactive; HEK293 Ca cntr2: 110*
